Data as given in ChEMBL document CHEMBL1139005, “Branched diacylglycerol-lactones as potent protein kinase C ligands and alpha-secretase activators” (J Med Chem, 2006).

Legend:
[1] = biological target: Protein kinase C alpha type (Homo sapiens, UniProt P17252); test: Displacement of [20-3H]PDBu from recombinant PKC alpha in presence of phosphatidylserine
Method in brief: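 Competition for bound [20-3H]phorbol 12,13-dibutyrate on recombinant PKC-α with phosphatidylserine present; IC50 obtained by fitting points to the theoretical competition curve, then converted to Ki.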

[2] = test system: W4 (Rattus norvegicus); test: Activation of alpha secretase assessed by sAPPalpha secretion in W4 cells relative to control; set-up: concentration or dose not given beside the values

Structure (SMILES)	Ki [1]	Activity [2]
CCCC(=O)O[C@@H]1[C@@H](C)[C@@]2(O)[C@@H](C=C(CO)C[C@]3(O)C(=O)C(C)=C[C@@H]23)[C@@H]2C(C)(C)[C@]12OC(=O)CCC	–	185%
CC(C)CC(C/C=C1\CC(/C=C\C(=O)OC(C)(C)C)(CO)OC1=O)CC(C)C (configuration not stated)	21700 nM	–
CC(C)CC(C/C=C1\CC(/C=C/C(=O)OC(C)(C)C)(CO)OC1=O)CC(C)C (configuration not stated)	173 nM	–
CC(C)CC(C/C=C1\CC(CO)(COC(=O)CC(C(C)C)C(C)C)OC1=O)CC(C)C (configuration not stated)	–	225%
CC(C)CCC1(CCC(C)C)CC(CO)(COC(=O)C(C)(C)C)OC1=O (configuration not stated)	18300 nM	–
CC(C)CC(C/C=C1/C[C@@](CO)(COC(=O)C(C)(C)C)OC1=O)CC(C)C	1.45 nM	209%
CC(C)CC(C/C=C1/CC(CO)(COC(=O)C(C)(C)C)OC1=O)CC(C)C (configuration not stated)	–	177%
CC(C)=CCC1(CC=C(C)C)CC(CO)(COC(=O)C(C)(C)C)OC1=O (configuration not stated)	2100 nM	–
CC(C)CC(C/C=C1\CC(CO)(COC(=O)C(C)(C)C)OC1=O)CC(C)C (configuration not stated)	–	133%

Now from value to compound, other results behind:

Ki [1]	Structure (SMILES)	Activity [2]
18 nM	CC(C)CC(C/C=C1/CC(/C=C/C(=O)OC(C)(C)C)(CO)OC1=O)CC(C)C (configuration not stated)	200%
129 nM	CCCCCCCC(=O)OCC1(CO)CC/C(=C\CC(CC(C)C)CC(C)C)C(=O)O1 (configuration not stated)	–
3.78 nM	CCCCCC(=O)OCC1(CO)C/C(=C/CC(CC(C)C)CC(C)C)C(=O)O1 (configuration not stated)	–
6.04 nM	CCCCCCCC(=O)OCC1(CO)C/C(=C\CC(CC(C)C)CC(C)C)C(=O)O1 (configuration not stated)	141%
6.66 nM	CC(C)CC(C/C=C1/CC(CO)(COC(=O)c2ccccc2)OC1=O)CC(C)C (configuration not stated)	157%
6.18 nM	CCCCCC(=O)OCC1(CO)C/C(=C\CC(CC(C)C)CC(C)C)C(=O)O1 (configuration not stated)	–
16.1 nM	CC(C)CC(C/C=C1\CC(CO)(COC(=O)c2ccccc2)OC1=O)CC(C)C (configuration not stated)	131%
4.97 nM	CCCCCCCC(=O)OCC1(CO)C/C(=C/CC(CC(C)C)CC(C)C)C(=O)O1 (configuration not stated)	158%
147 nM	CCCCCC(=O)OCC1(CO)CC/C(=C\CC(CC(C)C)CC(C)C)C(=O)O1 (configuration not stated)	–
48 nM	CC(C)CC(C/C=C1\CCC(CO)(COC(=O)C(C)(C)C)OC1=O)CC(C)C (configuration not stated)	–
28 nM	CC(C)CC(C/C=C1/CCC(CO)(COC(=O)C(C)(C)C)OC1=O)CC(C)C (configuration not stated)	–
6.88 nM	CC(C)CC(C/C=C1/CC(CO)(COC(=O)CC(CC(C)C)CC(C)C)OC1=O)CC(C)C (configuration not stated)	–
